For 19 compounds, IC50 and Activity results are on record in ChEMBL document CHEMBL1765001, “Synthesis and pharmacological evaluation of thieno[2,3-b]pyridine derivatives as novel c-Src inhibitors” (Bioorg Med Chem, 2011).

Active and inactive are the calls of the source. The calls are words filed in the database; no cut-off is given here. Bounds are passed on as bounds.

Test [1] addresses T1, Proto-oncogene tyrosine-protein kinase Src (Homo sapiens, UniProt P12931). As to the kind of experiment: Inhibition of c-SRC assessed as residual activity using KVEKIGEGYYGVVYK as peptide substrate after 20 mins by scintillation counting. Put shortly:
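Radiometric kinase assay: Src kinase ([…] stock diluted to 200 nM in kinase buffer) with peptide substrate (370 µM stock) and inhibitor from 10% DMSO dilution, in buffer with MgCl2, EDTA, DTT; started with 40 µM ATP plus 33P-γ-ATP, 20 min at 30 °C; stopped with 0.85% orthophosphoric acid, phosphocellulose filter capture, scintillation count. IC50 from sigmoidal variable-slope fit of mean data, at least two determinations; DMSO negative control.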

Test [2] has as its target T1, Proto-oncogene tyrosine-protein kinase Src. In words: Inhibition of c-SRC in human HCT116 cells assessed as phosphorylated FAK level after 5 hrs by Western blot assay. As to conditions: HCT-116. The test is classed as cell-based. Put shortly:
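HCT116 colon carcinoma cells seeded overnight, serum-starved, treated with inhibitors 5 h at 3 and 10 µM final; lysed in 2X Laemmli buffer, gradient SDS-PAGE, PVDF transfer. Phospho-FAK by anti-pTyr861, total FAK on separate blot; ratio by film densitometry.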

The target is the same in test [3].
Test [4] has the same target. In words: Inhibition of c-SRC in EGF-stimulated human A431 cells assessed as phosphorylated STAT3 level by Western blot assay. The test is classed as cell-based. As to conditions: A-431. Put shortly: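 A431 epidermoid carcinoma cells starved overnight, stimulated 10 min with EGF (100 ng/ml), lysed in 2X Laemmli buffer; phospho-STAT3 detected with anti-pTyr705 antibody, total STAT3 on a separate blot; pSTAT3/total STAT3 ratio by densitometry of X-ray films. DMSO with EGF set as 100% phosphorylation; 4-anilinoquinoline-3-carbonitrile positive control.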
For orientation: A western blot detects proteins with antibodies after separation by electrophoresis.

The next test has as its system Fibroblast. In words: Antitumor activity against Src-transformed fibroblasts xenograft model assessed as tumor growth inhibition at 50 mg/kg, ip after 7 days. It is filed as functional, organism-based. Also noted: dose 50 mg/kg.

T1 sequence (P12931 2-536 limits assumed): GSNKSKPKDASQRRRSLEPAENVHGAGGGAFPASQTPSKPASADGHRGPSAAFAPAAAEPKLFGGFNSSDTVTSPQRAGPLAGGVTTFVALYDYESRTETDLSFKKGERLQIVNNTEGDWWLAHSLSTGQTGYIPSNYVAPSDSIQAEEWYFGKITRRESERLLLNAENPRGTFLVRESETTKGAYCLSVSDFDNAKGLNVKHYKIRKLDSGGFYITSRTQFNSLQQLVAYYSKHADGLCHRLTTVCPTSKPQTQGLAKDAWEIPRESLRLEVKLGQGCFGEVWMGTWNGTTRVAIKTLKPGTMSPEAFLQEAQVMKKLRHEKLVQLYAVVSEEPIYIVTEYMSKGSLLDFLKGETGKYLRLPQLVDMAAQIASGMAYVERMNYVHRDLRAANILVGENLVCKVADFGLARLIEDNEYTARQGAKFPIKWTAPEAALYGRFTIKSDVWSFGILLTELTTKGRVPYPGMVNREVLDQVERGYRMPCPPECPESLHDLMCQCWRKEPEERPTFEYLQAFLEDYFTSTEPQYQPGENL

As to `Cc1cc(C(F)(F)F)nc2sc(C(=O)N/N=C/c3cccc4ccccc34)c(N)c12`, the IC50 (as a rule, the midpoint of a concentration-inhibition curve) in test [1] came out at 1.34 µM.
In the case of `Cc1cc(NCCN(C)C)nc2sc(C(=O)N/N=C/c3cccc4ccccc34)c(N)c12`, in test [1], the IC50 worked out at 0.23 µM. The Activity in test [2] is above 10 µM.
With `O=C(Cc1ccc(-c2ccc(OCCN3CCOCC3)cc2)cn1)NCc1ccccc1` [TIRBANIBULIN], half-maximal inhibition in test [3] (IC50) required 0.02 µM.
As to `Cc1cc(C)c2c(N)c(C(=O)N/N=C/c3cccn3C)sc2n1`, the IC50 in test [1] is 0.84 µM.
With `Cc1cc(C)c2c(N)c(C(=O)N/N=C/c3cccc4ccccc34)sc2n1`, the Activity in test [4] came out at 10 µM. Besides, the IC50 in test [1] is 0.269 µM.
Take `Cn1cncc1/C=N/NC(=O)c1sc2ncccc2c1N`: the IC50 in test [1] was found to be 1.3 µM.
The same measure, in the same setting: next, `Cc1cc(C)c2c(N)c(C(=O)N/N=C/c3cccn3CCN(C)C)sc2n1`: above 10 µM; `CCCc1cc2c(N)c(C(=O)N/N=C/c3cccn3C)sc2nc1NCCN(C)C`: 2.08 µM.
For the compound `CN(C)CCNc1cc(-c2ccccc2)c2c(N)c(C(=O)N/N=C/c3cccc4ccccc34)sc2n1`, the IC50 in test [1] came to 0.107 µM. The Activity in test [2] turned out to be 3 µM.
For the compound `CN(C)CCNc1nc2sc(C(=O)N/N=C/c3cccn3C)c(N)c2cc1Cc1ccccc1`, the IC50 in test [1] was found to be 3.87 µM.
As for `CCCc1cc(NCCN(C)C)nc2sc(C(=O)N/N=C/c3cccn3C)c(N)c12`, the IC50 in test [1] amounted to 0.063 µM. The Activity in test [2] was determined as 10 µM.
For `Cc1cc(C(F)(F)F)nc2sc(C(=O)N/N=C/c3cncn3C)c(N)c12`, in that order: 0.33 µM and above 10 µM.
The corresponding values for `CN(C)CCNc1cc(-c2ccccc2)c2c(N)c(C(=O)N/N=C/c3cncn3C)sc2n1` are 0.032 µM and 3 µM.
In the case of `CN(C)CCNc1cc(Cc2ccccc2)c2c(N)c(C(=O)N/N=C/c3cccn3C)sc2n1`, the IC50 in test [1] turned out to be 0.04 µM. In addition, in test [2], the Activity amounted to 3 µM.
Consider `Cc1cc(C)c2c(N)c(C(=O)N/N=C/c3cncn3C)sc2n1`, for which the Activity in test [4] was above 10 µM. The IC50 in test [1] came out at 0.769 µM.
With `Nc1c(C(=O)N/N=C/c2cccc3ccccc23)sc2ncccc12`, the IC50 in test [1] was above 10 µM.
For `COc1cc(Nc2c(C#N)cnc3cc4cc(OCCN5CCOCC5)c(OC)cc4cc23)c(Cl)cc1Cl`, in the test with Fibroblast, the outcome was Active.
For the compound `Cc1cc(NCCN(C)C)nc2sc(C(=O)N/N=C/c3cccn3C)c(N)c12`, the IC50 in test [1] came out at 0.246 µM. The Activity in test [2] is 10 µM.
As to `CN(C)CCNc1cc(-c2ccccc2)c2c(N)c(C(=O)N/N=C/c3cccn3C)sc2n1`, the IC50 in test [1] worked out at 0.068 µM. Moreover, in test [2], the Activity came out at 3 µM.
